In ChEMBL document CHEMBL3627671, “Novel derivatives of nitro-substituted salicylic acids: Synthesis, antimicrobial activity and cytotoxicity” (Bioorg Med Chem, 2015):
Converted amounts (≈) assume the structure as drawn.

Tests used:
Type in all cases: functional
[1] = tested on: Trichophyton mentagrophytes; experiment: Antifungal activity against Trichophyton mentagrophytes 445 after 24 hrs by microdilution broth method; conditions: Trichophyton mentagrophytes, 445, 24 h
Enterococcus sp. [2] = experiment: Antibacterial activity against Enterococcus sp. J 14365/08 after 48 hrs by microdilution broth method; conditions: J 14365/08, 48 h
Procedure, shortened: (§1)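 Mueller-Hinton broth microdilution (modified M07-A07), pH 7.4 (±0.2). Compounds dissolved in DMSO, tested at final 500 to 0.49 µmol/L. Inoculum in sterile water matched to 0.5 McFarland. Incubated in the dark, humid atmosphere, 35 °C, read at 24 and 48 h visually and at 540 nm. MIC taken as ≥95% growth reduction (IC95) versus control.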

[3] = tested on: Staphylococcus epidermidis; experiment: Antibacterial activity against Staphylococcus epidermidis H 6966/08 after 24 hrs by microdilution broth method; conditions: H 6966/08, 24 h; procedure, shortened: as §1
Staphylococcus aureus [4] = experiment: Antibacterial activity against Staphylococcus aureus CCM 4516/08 after 48 hrs by microdilution broth method; conditions: CCM 4516/08, 48 h
Lichtheimia corymbifera [5] = experiment: Antifungal activity against Absidia corymbifera 272 after 24 hrs by microdilution broth method; conditions: Lichtheimia corymbifera, 272, 24 h
Procedure, shortened: (§2)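 CLSI M27-A3 broth microdilution in RPMI 1640 with glutamine, buffered to pH 7.0 with MOPS; DMSO diluent. Yeast inoculum 5 × 10^3 ± 0.2 CFU/mL. Moulds grown on Sabouraud agar 3–10 days before spore harvest, final inoculum 0.5-5 × 10^4 CFU/mL, checked in a Bürker chamber. Incubated dark, humid, 35 °C, read at 24 and 48 h visually and at 540 nm. MIC taken as ≥80% (yeasts) or ≥50% (filamentous) growth reduction versus control.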

Candida albicans [6] = experiment: Antifungal activity against Candida albicans ATCC 44859 after 48 hrs by microdilution broth method; conditions: ATCC 44859, 48 h; procedure, shortened: as §2
[7] = tested on: Mycobacterium tuberculosis; experiment: Antimycobacterial activity against Mycobacterium tuberculosis H37Rv 331/88 after 14 days; conditions: H37Rv 331/88, 336 h
Staphylococcus aureus [8] = experiment: Antibacterial activity against Staphylococcus aureus CCM 4516/08 after 24 hrs by microdilution broth method; conditions: CCM 4516/08, 24 h
Mycobacterium kansasii [9] = experiment: Antimycobacterial activity against Mycobacterium kansasii 235/80 after 14 days; conditions: 235/80, 336 h
Procedure, shortened: (§3)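 Šula's semisynthetic medium micromethod at 37 °C, read after 7, 14 and 21 days. The 1.0 McFarland suspension was diluted 10^-4. MIC determined. 6509/96 is a clinical isolate.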

Pseudomonas aeruginosa [10] = experiment: Antibacterial activity against Pseudomonas aeruginosa CCM 1961 after 48 hrs by microdilution broth method; conditions: CCM 1961, 48 h; procedure, shortened: as §1
Aspergillus fumigatus [11] = experiment: Antifungal activity against Aspergillus fumigatus 231 after 24 hrs by microdilution broth method; conditions: Aspergillus fumigatus, 231, 24 h; procedure, shortened: as §2
Candida tropicalis [12] = experiment: Antifungal activity against Candida tropicalis 156 after 24 hrs by microdilution broth method; conditions: Candida tropicalis, 156, 24 h; procedure, shortened: as §2
Mycobacterium kansasii [13] = experiment: Antimycobacterial activity against Mycobacterium kansasii 6509/96 after 7 days; conditions: 6509/96, 168 h; procedure, shortened: as §3
Trichosporon asahii [14] = experiment: Antifungal activity against Trichosporon asahii 1188 after 24 hrs by microdilution broth method; conditions: Trichosporon asahii, 1188, 24 h; procedure, shortened: as §2
Mycobacterium kansasii [15] = experiment: Antimycobacterial activity against Mycobacterium kansasii 6509/96 after 14 days; conditions: 6509/96, 336 h; procedure, shortened: as §3
Mycobacterium avium [16] = experiment: Antimycobacterial activity against Mycobacterium avium 330/80 after 21 days; conditions: 330/80, 504 h
Escherichia coli [17] = experiment: Antibacterial activity against Escherichia coli CCM4517 after 24 hrs by microdilution broth method; conditions: CCM4517, 24 h; procedure, shortened: as §1
Enterococcus sp. [18] = experiment: Antibacterial activity against Enterococcus sp. J 14365/08 after 24 hrs by microdilution broth method; conditions: J 14365/08, 24 h; procedure, shortened: as §1
Klebsiella pneumoniae [19] = experiment: Antibacterial activity against ESBL-positive Klebsiella pneumoniae J 14368/08 after 24 hrs by microdilution broth method; conditions: J 14368/08, 24 h; procedure, shortened: as §1
Mycobacterium kansasii [20] = experiment: Antimycobacterial activity against Mycobacterium kansasii 6509/96 after 21 days; conditions: 6509/96, 504 h; procedure, shortened: as §3
[21] = tested on: Trichophyton mentagrophytes; experiment: Antifungal activity against Trichophyton mentagrophytes 445 after 48 hrs by microdilution broth method; conditions: Trichophyton mentagrophytes, 445, 48 h
Klebsiella pneumoniae [22] = experiment: Antibacterial activity against Klebsiella pneumoniae D 11750/08 after 24 hrs by microdilution broth method; conditions: D 11750/08, 24 h; procedure, shortened: as §1
Nakaseomyces glabratus [23] = experiment: Antifungal activity against Candida glabrata 20/I after 24 hrs by microdilution broth method; procedure, shortened: as §2
Nakaseomyces glabratus [24] = experiment: Antifungal activity against Candida glabrata 20/I after 48 hrs by microdilution broth method; procedure, shortened: as §2
Klebsiella pneumoniae [25] = experiment: Antibacterial activity against Klebsiella pneumoniae D 11750/08 after 48 hrs by microdilution broth method; conditions: D 11750/08, 48 h; procedure, shortened: as §1
Escherichia coli [26] = experiment: Antibacterial activity against Escherichia coli CCM4517 after 48 hrs by microdilution broth method; conditions: CCM4517, 48 h; procedure, shortened: as §1
[27] = tested on: Mycobacterium tuberculosis; experiment: Antimycobacterial activity against Mycobacterium tuberculosis H37Rv 331/88 after 21 days; conditions: H37Rv 331/88, 504 h
Klebsiella pneumoniae [28] = experiment: Antibacterial activity against ESBL-positive Klebsiella pneumoniae J 14368/08 after 48 hrs by microdilution broth method; conditions: J 14368/08, 48 h; procedure, shortened: as §1
Mycobacterium kansasii [29] = experiment: Antimycobacterial activity against Mycobacterium kansasii 235/80 after 7 days; conditions: 235/80, 168 h; procedure, shortened: as §3
Candida tropicalis [30] = experiment: Antifungal activity against Candida tropicalis 156 after 48 hrs by microdilution broth method; conditions: Candida tropicalis, 156, 48 h; procedure, shortened: as §2
Pichia kudriavzevii [31] = experiment: Antifungal activity against Candida krusei E28 after 24 hrs by microdilution broth method; conditions: E28, 24 h; procedure, shortened: as §2
Mycobacterium avium [32] = experiment: Antimycobacterial activity against Mycobacterium avium 330/80 after 14 days; conditions: 330/80, 336 h
Candida albicans [33] = experiment: Antifungal activity against Candida albicans ATCC 44859 after 24 hrs by microdilution broth method; conditions: ATCC 44859, 24 h; procedure, shortened: as §2
Pseudomonas aeruginosa [34] = experiment: Antibacterial activity against Pseudomonas aeruginosa CCM 1961 after 24 hrs by microdilution broth method; conditions: CCM 1961, 24 h; procedure, shortened: as §1
Aspergillus fumigatus [35] = experiment: Antifungal activity against Aspergillus fumigatus 231 after 48 hrs by microdilution broth method; conditions: Aspergillus fumigatus, 231, 48 h; procedure, shortened: as §2
Pichia kudriavzevii [36] = experiment: Antifungal activity against Candida krusei E28 after 48 hrs by microdilution broth method; conditions: E28, 48 h; procedure, shortened: as §2
Mycobacterium kansasii [37] = experiment: Antimycobacterial activity against Mycobacterium kansasii 235/80 after 21 days; conditions: 235/80, 504 h; procedure, shortened: as §3
Staphylococcus aureus [38] = experiment: Antibacterial activity against methicillin-resistant Staphylococcus aureus H 5996/08 after 48 hrs by microdilution broth method; conditions: H 5996/08, 48 h
Trichosporon asahii [39] = experiment: Antifungal activity against Trichosporon asahii 1188 after 48 hrs by microdilution broth method; conditions: Trichosporon asahii, 1188, 48 h; procedure, shortened: as §2
Staphylococcus aureus [40] = experiment: Antibacterial activity against methicillin-resistant Staphylococcus aureus H 5996/08 after 24 hrs by microdilution broth method; conditions: H 5996/08, 24 h
[41] = tested on: Staphylococcus epidermidis; experiment: Antibacterial activity against Staphylococcus epidermidis H 6966/08 after 48 hrs by microdilution broth method; conditions: H 6966/08, 48 h; procedure, shortened: as §1
Lichtheimia corymbifera [42] = experiment: Antifungal activity against Absidia corymbifera 272 after 48 hrs by microdilution broth method; conditions: Lichtheimia corymbifera, 272, 48 h; procedure, shortened: as §2

## O=C(Nc1cccc(F)c1)c1ccc([N+](=O)[O-])cc1O
[1]
  MIC: 500 µM (≈ 138 µg/mL)
Enterococcus sp. [2]
  MIC: > 500 µM
[3]
  MIC: 15.6 µM (≈ 4.31 µg/mL)
Staphylococcus aureus [4]
  MIC: 31.2 µM (≈ 8.63 µg/mL)
Lichtheimia corymbifera [5]
  MIC: 250 µM (≈ 69.1 µg/mL)
Candida albicans [6]
  MIC: 500 µM (≈ 138 µg/mL)
[7]
  MIC: 16 µM (≈ 4.42 µg/mL)
Staphylococcus aureus [8]
  MIC: 15.6 µM (≈ 4.31 µg/mL)
Mycobacterium kansasii [9]
  MIC: 16 µM (≈ 4.42 µg/mL)
Pseudomonas aeruginosa [10]
  MIC: > 500 µM
Aspergillus fumigatus [11]
  MIC: 250 µM (≈ 69.1 µg/mL)
Candida tropicalis [12]
  MIC: 250 µM (≈ 69.1 µg/mL)
Mycobacterium kansasii [13]
  MIC: 16 µM (≈ 4.42 µg/mL)
Trichosporon asahii [14]
  MIC: 250 µM (≈ 69.1 µg/mL)
Mycobacterium kansasii [15]
  MIC: 32 µM (≈ 8.84 µg/mL)
Mycobacterium avium [16]
  MIC: 125 µM (≈ 34.5 µg/mL)
Escherichia coli [17]
  MIC: 250 µM (≈ 69.1 µg/mL)
Enterococcus sp. [18]
  MIC: 500 µM (≈ 138 µg/mL)
Klebsiella pneumoniae [19]
  MIC: 500 µM (≈ 138 µg/mL)
Mycobacterium kansasii [20]
  MIC: 32 µM (≈ 8.84 µg/mL)
[21]
  MIC: 500 µM (≈ 138 µg/mL)
Klebsiella pneumoniae [22]
  MIC: 500 µM (≈ 138 µg/mL)
Nakaseomyces glabratus [23]
  MIC: > 500 µM
Nakaseomyces glabratus [24]
  MIC: > 500 µM
Klebsiella pneumoniae [25]
  MIC: > 500 µM
Escherichia coli [26]
  MIC: 250 µM (≈ 69.1 µg/mL)
[27]
  MIC: 16 µM (≈ 4.42 µg/mL)
Klebsiella pneumoniae [28]
  MIC: 500 µM (≈ 138 µg/mL)
Mycobacterium kansasii [29]
  MIC: 16 µM (≈ 4.42 µg/mL)
Candida tropicalis [30]
  MIC: 500 µM (≈ 138 µg/mL)
Pichia kudriavzevii [31]
  MIC: 62.5 µM (≈ 17.3 µg/mL)
Mycobacterium avium [32]
  MIC: 62.5 µM (≈ 17.3 µg/mL)
Candida albicans [33]
  MIC: 250 µM (≈ 69.1 µg/mL)
Pseudomonas aeruginosa [34]
  MIC: > 500 µM
Aspergillus fumigatus [35]
  MIC: 250 µM (≈ 69.1 µg/mL)
Pichia kudriavzevii [36]
  MIC: 62.5 µM (≈ 17.3 µg/mL)
Mycobacterium kansasii [37]
  MIC: 32 µM (≈ 8.84 µg/mL)
Staphylococcus aureus [38]
  MIC: 31.2 µM (≈ 8.63 µg/mL)
Trichosporon asahii [39]
  MIC: 250 µM (≈ 69.1 µg/mL)
Staphylococcus aureus [40]
  MIC: 15.6 µM (≈ 4.31 µg/mL)
[41]
  MIC: 31.2 µM (≈ 8.63 µg/mL)
Lichtheimia corymbifera [42]
  MIC: 250 µM (≈ 69.1 µg/mL)
